# Experimental data from paper PMC9773939 (ACS Omega, 2022).
# System: not listed separately
# Assay: Solubility, qualitative remarks
# Format: physicochemical
# Settings: qualitative remark
SMILES,solubility in culture,solubility
"NNc1nc(-c2cccc(Cl)c2)nc2ccccc12 [3f, (Z)-1-(2-(3-chlorophenyl)quinazolin-4(3H)-ylidene)hydrazine]",appreciable solubility,
"NNc1nc(-c2ccc(F)cc2)nc2ccccc12 [3b, (Z)-1-(2-(4-fluorophenyl)quinazolin-4(3H)-ylidene)hydrazine]",appreciable solubility,
"COc1ccccc1-c1nc2ccccc2/c(=N/N)[nH]1 [3i, (Z)-1-(2-(2-Methoxyphenyl)quinazolin-4(3H)-ylidene)hydrazine]",,poor solubilities

# System: J774.1A macrophages
# Assay: Cytotoxicity on J774.1A macrophages
# Format: cell-based
# Settings: read-out: J774.1A macrophage, CC50; 48 h, MTT
# Outline: (§1)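 Peritoneal or J774.1A macrophages were grown in DMEM with 10% heat-inactivated FBS, L-glutamine and penicillin/streptomycin. Cells were seeded at 5 × 10^4 cells/well for 24 h at 37 °C, 5% CO2, then given test compound at 10–100 μM (from 25,000 μM DMSO stock) for 48 h. MTT (0.4 mg/mL, 4 h, 37 °C) was dissolved in DMSO and read at 570 nm. Cytotoxicity was expressed relative to negative controls. At least three experiments.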
row,SMILES,CC50 [µM]
1,"NNc1nc(-c2cccc(Cl)c2)nc2ccccc12 [3f, (Z)-1-(2-(3-chlorophenyl)quinazolin-4(3H)-ylidene)hydrazine]",> 120

# System: promastigotes of L. infantum
# Assay: In vitro growth inhibition of L. infantum promastigotes
# Format: cell-based, Leishmania infantum (MHOM MA67I7MAP263)
# Settings: Leishmania infantum, 72 h, read-out: promastigote, IC50 L. infantum
# Outline: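 L. infantum MHOM MA67I7MAP263 promastigotes at 2 × 10^6 parasites/mL were exposed to 0.5–25 μM test compound for 72 h at 25 °C. Dilutions came from a 3000 μM DMSO stock, with final DMSO ≤1%. MTT (0.4 mg/mL) was added for 4 h at 37 °C, formazan was dissolved in DMSO and read at 570 nm. Inhibition was calculated against untreated controls. At least three experiments, mean ± SD.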
row,SMILES,IC50 [µM]
1,"NNc1nc(-c2cccc(Cl)c2)nc2ccccc12 [3f, (Z)-1-(2-(3-chlorophenyl)quinazolin-4(3H)-ylidene)hydrazine]",4.55 ± 0.29
2,"NNc1nc(-c2ccc(F)cc2)nc2ccccc12 [3b, (Z)-1-(2-(4-fluorophenyl)quinazolin-4(3H)-ylidene)hydrazine]",5.01 ± 0.31
3,"COc1ccccc1-c1nc2ccccc2/c(=N/N)[nH]1 [3i, (Z)-1-(2-(2-Methoxyphenyl)quinazolin-4(3H)-ylidene)hydrazine]",> 25

# Same assay, conditions: Leishmania infantum, read-out: promastigote, PGI (percentage growth inhibition) L. infantum
row,SMILES,inhibition at 25 µM [%]
1,"COc1ccccc1-c1nc2ccccc2/c(=N/N)[nH]1 [3i, (Z)-1-(2-(2-Methoxyphenyl)quinazolin-4(3H)-ylidene)hydrazine]",28.3

# Same assay, conditions: promastigotes, 72 h, MTT
row,SMILES,"promastigote, IC50 L. infantum"
1,"COc1ccccc1-c1nc2ccccc2/c(=N/N)[nH]1 [3i, (Z)-1-(2-(2-Methoxyphenyl)quinazolin-4(3H)-ylidene)hydrazine]",did not show activity

# System: not listed separately
# Assay: Cytotoxicity on primary peritoneal macrophages
# Format: cell-based, mouse
# Settings: mouse, primary peritoneal macrophages, peritoneal macrophage, CC50, 48 h, MTT
# Outline: as §1
row,SMILES,CC50 at 48 h [µM]
1,"NNc1nc(-c2cccc(Cl)c2)nc2ccccc12 [3f, (Z)-1-(2-(3-chlorophenyl)quinazolin-4(3H)-ylidene)hydrazine]",> 100
2,"NNc1nc(-c2ccc(F)cc2)nc2ccccc12 [3b, (Z)-1-(2-(4-fluorophenyl)quinazolin-4(3H)-ylidene)hydrazine]",> 100

# System: promastigotes of L. braziliensis
# Assay: In vitro growth inhibition of L. braziliensis promastigotes
# Format: cell-based, Leishmania (V) braziliensis (MHOM/BR/75/M2903)
# Settings: Leishmania braziliensis, read-out: promastigote, IC50 L. braziliensis
row,SMILES,IC50 [µM]
1,"NNc1nc(-c2cccc(Cl)c2)nc2ccccc12 [3f, (Z)-1-(2-(3-chlorophenyl)quinazolin-4(3H)-ylidene)hydrazine]",5.63 ± 0.36
2,"NNc1nc(-c2ccc(F)cc2)nc2ccccc12 [3b, (Z)-1-(2-(4-fluorophenyl)quinazolin-4(3H)-ylidene)hydrazine]",3.85 ± 0.17
3,"COc1ccccc1-c1nc2ccccc2/c(=N/N)[nH]1 [3i, (Z)-1-(2-(2-Methoxyphenyl)quinazolin-4(3H)-ylidene)hydrazine]",> 25

# Same assay, conditions: Leishmania braziliensis, read-out: promastigote, PGI (percentage growth inhibition) L. braziliensis
row,SMILES,inhibition at 25 µM [%]
1,"COc1ccccc1-c1nc2ccccc2/c(=N/N)[nH]1 [3i, (Z)-1-(2-(2-Methoxyphenyl)quinazolin-4(3H)-ylidene)hydrazine]",49.2

# Same assay, conditions: promastigotes
row,SMILES,"promastigote, IC50 L. braziliensis"
1,"COc1ccccc1-c1nc2ccccc2/c(=N/N)[nH]1 [3i, (Z)-1-(2-(2-Methoxyphenyl)quinazolin-4(3H)-ylidene)hydrazine]",did not show activity

# System: amastigotes of L. braziliensis
# Assay: Ex vivo antiamastigote activity of L. braziliensis
# Format: cell-based, L. braziliensis (MHOM/BZ/82/M2903)
# Settings: Leishmania braziliensis, 48 h, read-out: amastigote, IC50 L. braziliensis
# Outline: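 L. braziliensis MHOM/BZ/82/M2903 amastigotes were taken from footpad lesions of infected BALB/c mice. Macrophages were removed by brief centrifugation (3000 rpm, 2–3 min). Amastigotes were kept at 37 °C, pH 5.5, in supplemented M199 with 10% FCS. At 2 × 10^6/mL they were exposed to 1.0–50.0 μM test compound (controls 1% DMSO). At 48 h parasites were counted in a Neubauer chamber against untreated controls. S.I. = peritoneal macrophage CC50 / amastigote IC50.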
row,SMILES,IC50 [µM]
1,"NNc1nc(-c2cccc(Cl)c2)nc2ccccc12 [3f, (Z)-1-(2-(3-chlorophenyl)quinazolin-4(3H)-ylidene)hydrazine]",8.43 ± 0.51
2,"NNc1nc(-c2ccc(F)cc2)nc2ccccc12 [3b, (Z)-1-(2-(4-fluorophenyl)quinazolin-4(3H)-ylidene)hydrazine]",7.41 ± 0.39

# System: epimastigotes of T. cruzi
# Assay: In vitro anti-T. cruzi evaluation on epimastigotes
# Format: cell-based, T. cruzi (CL Brener clone)
# Settings: CC50 (J774.1A) / IC50 of epimastigotes (T. cruzi)
# Outline: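 Turbidity (A595) was read at day 0 and day 5. PGI was calculated relative to untreated controls, with single-point PGI at 25 μM. IC50 is the concentration […]. At least three experiments.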
row,SMILES,"S.I.T.cruzi (selectivity index), column epimastigote, IC50 (μM) T. cruzi (S.I.T.cruzi)"
1,"NNc1nc(-c2cccc(Cl)c2)nc2ccccc12 [3f, (Z)-1-(2-(3-chlorophenyl)quinazolin-4(3H)-ylidene)hydrazine]",no active
2,"NNc1nc(-c2ccc(F)cc2)nc2ccccc12 [3b, (Z)-1-(2-(4-fluorophenyl)quinazolin-4(3H)-ylidene)hydrazine]",>6.7

# Same assay, conditions: Trypanosoma cruzi, 120 h, read-out: epimastigote, IC50 T. cruzi
row,SMILES,IC50 [µM]
1,"NNc1nc(-c2cccc(Cl)c2)nc2ccccc12 [3f, (Z)-1-(2-(3-chlorophenyl)quinazolin-4(3H)-ylidene)hydrazine]",> 25
2,"NNc1nc(-c2ccc(F)cc2)nc2ccccc12 [3b, (Z)-1-(2-(4-fluorophenyl)quinazolin-4(3H)-ylidene)hydrazine]",17.9 ± 1.21
3,"COc1ccccc1-c1nc2ccccc2/c(=N/N)[nH]1 [3i, (Z)-1-(2-(2-Methoxyphenyl)quinazolin-4(3H)-ylidene)hydrazine]",> 25

# Same assay, conditions: Trypanosoma cruzi, read-out: epimastigote, PGI (percentage growth inhibition) T. cruzi, determined at 25 μM
row,SMILES,inhibition at 25 µM [%]
1,"COc1ccccc1-c1nc2ccccc2/c(=N/N)[nH]1 [3i, (Z)-1-(2-(2-Methoxyphenyl)quinazolin-4(3H)-ylidene)hydrazine]",11.9
